Data on 7 molecules can be found in ChEMBL document CHEMBL2150940, “Mechanism-based design, synthesis and biological studies of N⁵-substituted tetrahydrofolate analogs as inhibitors of cobalamin-dependent methionine synthase and potential anticancer agents” (Eur J Med Chem, 2012).

SMILES strings stand for the structures.

As usually defined, the IC50 is the midpoint of a concentration-inhibition curve.

Sequence of Methionine synthase (Q99707 whole entry): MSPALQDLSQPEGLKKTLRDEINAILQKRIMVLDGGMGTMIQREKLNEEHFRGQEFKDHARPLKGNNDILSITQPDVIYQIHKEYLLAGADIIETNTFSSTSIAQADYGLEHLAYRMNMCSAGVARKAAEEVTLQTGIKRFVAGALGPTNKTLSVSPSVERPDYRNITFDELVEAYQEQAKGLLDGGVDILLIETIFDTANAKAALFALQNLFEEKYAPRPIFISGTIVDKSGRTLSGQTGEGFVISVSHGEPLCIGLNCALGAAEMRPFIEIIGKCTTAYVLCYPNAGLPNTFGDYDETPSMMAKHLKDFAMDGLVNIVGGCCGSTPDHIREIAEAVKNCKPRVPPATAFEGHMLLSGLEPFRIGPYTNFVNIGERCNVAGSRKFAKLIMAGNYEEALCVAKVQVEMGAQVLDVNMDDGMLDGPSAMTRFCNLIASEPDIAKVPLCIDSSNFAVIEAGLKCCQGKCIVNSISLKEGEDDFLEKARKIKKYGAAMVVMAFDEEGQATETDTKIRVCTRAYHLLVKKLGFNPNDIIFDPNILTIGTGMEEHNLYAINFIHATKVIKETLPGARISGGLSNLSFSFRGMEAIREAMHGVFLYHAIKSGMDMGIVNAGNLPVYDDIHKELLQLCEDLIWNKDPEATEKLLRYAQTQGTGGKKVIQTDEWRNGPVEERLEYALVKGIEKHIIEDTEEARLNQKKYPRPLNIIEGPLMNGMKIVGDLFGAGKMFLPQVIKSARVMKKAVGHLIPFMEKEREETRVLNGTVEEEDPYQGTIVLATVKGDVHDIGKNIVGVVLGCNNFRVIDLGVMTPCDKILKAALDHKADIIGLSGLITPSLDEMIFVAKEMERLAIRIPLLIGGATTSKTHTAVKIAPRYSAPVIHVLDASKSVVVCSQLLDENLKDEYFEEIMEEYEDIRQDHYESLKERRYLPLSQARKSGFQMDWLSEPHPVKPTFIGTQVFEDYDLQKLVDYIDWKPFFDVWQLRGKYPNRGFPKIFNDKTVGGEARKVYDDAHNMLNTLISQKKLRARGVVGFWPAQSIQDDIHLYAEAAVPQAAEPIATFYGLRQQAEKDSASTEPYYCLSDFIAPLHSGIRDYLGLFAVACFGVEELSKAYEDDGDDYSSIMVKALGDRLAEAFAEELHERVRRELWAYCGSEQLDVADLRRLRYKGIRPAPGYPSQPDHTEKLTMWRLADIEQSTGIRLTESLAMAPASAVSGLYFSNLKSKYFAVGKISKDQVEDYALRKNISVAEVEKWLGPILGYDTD

For one test, the system named is SK-OV-3. The test can be described thus: Ratio of MTX IC50 to compound IC50 for human SKOV3 cells. The test is classed as functional.
Conditions: not given
In the case of `Nc1nc(N)c2c(n1)CCC(CNc1ccc(C(=O)N[C@@H](CCC(=O)O)C(=O)O)cc1Br)N2CC(Br)CBr` (stereo not given in full), the “Ratio IC50” value was determined as 1.4.

In a further test the test system is KB. The test can be described thus: Antiproliferative activity against human KB cells after 48 hrs. The test is classed as functional, cell-based.
Conditions: not given
An outline of the steps:
(§1)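 Cells kept in RPMI-1640 with 10% fetal bovine serum, penicillin (100 units mL⁻¹) and streptomycin at 37 °C in humidified 5% CO₂. Exponentially growing cells were exposed to a range of compound concentrations for 48 h. Growth inhibition was read by MTT and SRB assays. Values are means of three independent experiments.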
In turn, `C=CCN(CC1CCc2nc(N)nc(N)c2N1CC=C)c1ccc(C(=O)N[C@@H](CCC(=O)O)C(=O)O)cc1` (stereo not given in full) had an IC50 of 6.72 µM.

Molecule `C=CCN1c2c(N)nc(N)nc2CCC1CNc1ccc(C(=O)N[C@@H](CCC(=O)O)C(=O)O)cc1` (stereo not given in full) had a half-maximal inhibitory concentration (IC50) above 100 µM.

`C=CCN1c2c(N)nc(N)nc2CCC1CNc1ccc(C(=O)N[C@@H](CCC(=O)O)C(=O)O)cc1Br` (stereo not given in full) yielded an IC50 above 100 µM.

Molecule `Nc1nc(N)c2c(n1)CCC(CNc1ccc(C(=O)N[C@@H](CCC(=O)O)C(=O)O)cc1)N2` (mixture of isomers) had an IC50 above 100 µM.

For `CN(Cc1cnc2nc(N)nc(N)c2n1)c1ccc(C(=O)N[C@@H](CCC(=O)O)C(=O)O)cc1` [METHOTREXATE], the IC50 was 20.9 µM.

`Nc1nc(N)c2c(n1)CCC(CNc1ccc(C(=O)N[C@@H](CCC(=O)O)C(=O)O)cc1Br)N2CC(Br)CBr` (stereo not given in full) yielded an IC50 above 100 µM.

The next test concerns the target Methionine synthase (Homo sapiens, UniProt Q99707). The test can be described thus: Inhibition of methionine synthase in human HL60 cells using L-homocysteine as substrate incubated for 3 hrs prior to substrate addition measured after 10 mins spectrophotometric analysis. The test is classed as cell-based, HL-60.
Conditions: not given
An outline of the steps: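 HL60 cells (1 × 10⁶/well) were serum-starved, then exposed 3 h to varied compound concentrations, lysed in HEPES pH 7.5 buffer and cleared at 4 °C. Lysate was mixed with potassium phosphate pH 7.2, DTT, 5-methyltetrahydrofolate, SAM and hydroxocobalamin (stock levels given) and preincubated 5 min at 37 °C. L-homocysteine started a 10 min 37 °C reaction. HCl/formic acid stop at 80 °C 10 min; A350 read.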
`C=CCN(CC1CCc2nc(N)nc(N)c2N1CC=C)c1ccc(C(=O)N[C@@H](CCC(=O)O)C(=O)O)cc1` (stereo not given in full): half-maximal inhibition (IC50) required 15.9 µM.

`C=CCN1c2c(N)nc(N)nc2CCC1CNc1ccc(C(=O)N[C@@H](CCC(=O)O)C(=O)O)cc1` (stereo not given in full) yielded an IC50 of 27.8 µM.

The molecule `C=CCN1c2c(N)nc(N)nc2CCC1CNc1ccc(C(=O)N[C@@H](CCC(=O)O)C(=O)O)cc1Br` (stereo not given in full) displayed an IC50 of 21 µM.

`Nc1nc(N)c2c(n1)CCC(CNc1ccc(C(=O)N[C@@H](CCC(=O)O)C(=O)O)cc1)N2` (mixture of isomers) returned an IC50 of 87.9 µM.

Molecule `CN(CC1CCc2nc(N)nc(N)c2N1)c1ccc(C(=O)N[C@@H](CCC(=O)O)C(=O)O)cc1` (mixture of isomers) returned an IC50 above 100 µM.

For `Nc1nc(N)c2c(n1)CCC(CNc1ccc(C(=O)N[C@@H](CCC(=O)O)C(=O)O)cc1Br)N2CC(Br)CBr` (stereo not given in full), it took 1.43 µM to reach half-maximal inhibition (IC50).

The next test deals with T1, Dihydrofolate reductase (Homo sapiens, UniProt P00374).
T1 sequence (P00374 whole entry): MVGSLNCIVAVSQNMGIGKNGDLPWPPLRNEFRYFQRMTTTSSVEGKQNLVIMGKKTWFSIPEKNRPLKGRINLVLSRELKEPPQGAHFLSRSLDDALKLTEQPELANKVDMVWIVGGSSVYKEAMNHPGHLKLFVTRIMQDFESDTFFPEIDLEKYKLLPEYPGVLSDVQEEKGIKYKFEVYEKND
The test can be described thus: Inhibition of human recombinant DHFR using dihydrofolate as substrate by spectrophotometric analysis.
Conditions: not given
An outline of the steps:
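Recombinant human DHFR was followed spectrophotometrically in 0.1 mM dihydrofolate, 0.3 mM NADPH and 100 mM KCl, pH 7.5, at 32 °C.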
Take `CN(CC1CCc2nc(N)nc(N)c2N1)c1ccc(C(=O)N[C@@H](CCC(=O)O)C(=O)O)cc1` (mixture of isomers): the IC50 came to 0.033 µM.

The next test concerns SK-OV-3. The test can be described thus: Antiproliferative activity against human SKOV3 cells after 48 hrs. The test is classed as functional, cell-based. Particulars: SK-OV-3, 48 h. An outline of the steps: as §1
With `C=CCN(CC1CCc2nc(N)nc(N)c2N1CC=C)c1ccc(C(=O)N[C@@H](CCC(=O)O)C(=O)O)cc1` (stereo not given in full), the IC50 stood at 50.2 µM.

The molecule `C=CCN1c2c(N)nc(N)nc2CCC1CNc1ccc(C(=O)N[C@@H](CCC(=O)O)C(=O)O)cc1` (stereo not given in full) showed an IC50 of 0.87 µM.

With `C=CCN1c2c(N)nc(N)nc2CCC1CNc1ccc(C(=O)N[C@@H](CCC(=O)O)C(=O)O)cc1Br` (stereo not given in full), the 50% inhibitory concentration (IC50) is above 100 µM.

As to `Nc1nc(N)c2c(n1)CCC(CNc1ccc(C(=O)N[C@@H](CCC(=O)O)C(=O)O)cc1)N2` (mixture of isomers), the IC50 was 0.24 µM.

Consider `CN(Cc1cnc2nc(N)nc(N)c2n1)c1ccc(C(=O)N[C@@H](CCC(=O)O)C(=O)O)cc1` [METHOTREXATE], for which the IC50 is 0.06 µM.

As for `Nc1nc(N)c2c(n1)CCC(CNc1ccc(C(=O)N[C@@H](CCC(=O)O)C(=O)O)cc1Br)N2CC(Br)CBr` (stereo not given in full), the IC50 came out at 0.042 µM.
